Data: ChEMBL document CHEMBL3734675, “Synthesis, antimycobacterial and antibacterial activity of fluoroquinolone derivatives containing an 3-alkoxyimino-4-(cyclopropylanimo)methylpyrrolidine moiety” (2015)
Converted amounts (≈) assume the structure as drawn.

Tests used:
Assay type in all cases: functional
Escherichia coli [1] = test: Antibacterial activity against Escherichia coli ATCC 25922 after 18 to 24 hrs by two-fold serial dilution method
Method in brief: (§1)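 Twofold serial dilution in agar media against Gram-positive and Gram-negative strains. Plates incubated at 35 °C for 18–24 h. MIC read as the lowest compound concentration giving complete inhibition of bacterial growth.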

Escherichia coli [2] = test: Antibacterial activity against extended-spectrum beta-lactamase producing Escherichia coli 14-1 after 18 to 24 hrs by two-fold serial dilution method; method in brief: as §1
Escherichia coli [3] = test: Antibacterial activity against extended-spectrum beta-lactamase producing Escherichia coli 14-2 after 18 to 24 hrs by two-fold serial dilution method; method in brief: as §1
Escherichia coli [4] = test: Antibacterial activity against Escherichia coli 14-1 after 18 to 24 hrs by two-fold serial dilution method; method in brief: as §1
Escherichia coli [5] = test: Antibacterial activity against Escherichia coli 14-2 after 18 to 24 hrs by two-fold serial dilution method; method in brief: as §1
Klebsiella pneumoniae [6] = test: Antibacterial activity against extended-spectrum beta-lactamase producing Klebsiella pneumoniae 14-17 after 18 to 24 hrs by two-fold serial dilution method; method in brief: as §1
Klebsiella pneumoniae [7] = test: Antibacterial activity against extended-spectrum beta-lactamase producing Klebsiella pneumoniae 14-18 after 18 to 24 hrs by two-fold serial dilution method; method in brief: as §1
Klebsiella pneumoniae [8] = test: Antibacterial activity against extended-spectrum beta-lactamase producing Klebsiella pneumoniae 14-19 after 18 to 24 hrs by two-fold serial dilution method; method in brief: as §1
Klebsiella pneumoniae [9] = test: Antibacterial activity against Klebsiella pneumoniae 14-1 after 18 to 24 hrs by two-fold serial dilution method; method in brief: as §1
Klebsiella pneumoniae [10] = test: Antibacterial activity against Klebsiella pneumoniae 14-2 after 18 to 24 hrs by two-fold serial dilution method; method in brief: as §1
Klebsiella pneumoniae [11] = test: Antibacterial activity against Klebsiella pneumoniae 14-3 after 18 to 24 hrs by two-fold serial dilution method; method in brief: as §1
Klebsiella pneumoniae [12] = test: Antibacterial activity against Klebsiella pneumoniae 14-4 after 18 to 24 hrs by two-fold serial dilution method; method in brief: as §1
Pseudomonas aeruginosa [13] = test: Antibacterial activity against Pseudomonas aeruginosa ATCC 27853 after 18 to 24 hrs by two-fold serial dilution method; method in brief: as §1
Pseudomonas aeruginosa [14] = test: Antibacterial activity against Pseudomonas aeruginosa 14-9 after 18 to 24 hrs by two-fold serial dilution method; method in brief: as §1
Pseudomonas aeruginosa [15] = test: Antibacterial activity against Pseudomonas aeruginosa 14-14 after 18 to 24 hrs by two-fold serial dilution method; method in brief: as §1
Pseudomonas aeruginosa [16] = test: Antibacterial activity against Pseudomonas aeruginosa 14-15 after 18 to 24 hrs by two-fold serial dilution method; method in brief: as §1
Pseudomonas aeruginosa [17] = test: Antibacterial activity against Pseudomonas aeruginosa 14-16 after 18 to 24 hrs by two-fold serial dilution method; method in brief: as §1
Staphylococcus aureus [18] = test: Antibacterial activity against Staphylococcus aureus CMCC 26003 after 18 to 24 hrs by two-fold serial dilution method; method in brief: as §1
Staphylococcus aureus [19] = test: Antibacterial activity against methicillin-sensitive Staphylococcus aureus 14-1 after 18 to 24 hrs by two-fold serial dilution method; method in brief: as §1
Staphylococcus aureus [20] = test: Antibacterial activity against methicillin-sensitive Staphylococcus aureus 14-3 after 18 to 24 hrs by two-fold serial dilution method; method in brief: as §1
Staphylococcus aureus [21] = test: Antibacterial activity against methicillin-sensitive Staphylococcus aureus 14-4 after 18 to 24 hrs by two-fold serial dilution method; method in brief: as §1
Staphylococcus aureus [22] = test: Antibacterial activity against methicillin-resistant Staphylococcus aureus 14-4 after 18 to 24 hrs by two-fold serial dilution method
Method in brief: (§2)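 Agar media, standard twofold serial dilution. MIC is the lowest concentration giving complete inhibition of bacterial growth after incubation at 35 °C for 18–24 h. Ciprofloxacin and levofloxacin were run as comparators.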

Staphylococcus aureus [23] = test: Antibacterial activity against methicillin-resistant Staphylococcus aureus 14-5 after 18 to 24 hrs by two-fold serial dilution method; method in brief: as §2
[24] = test system: Staphylococcus epidermidis; test: Antibacterial activity against methicillin-sensitive Staphylococcus epidermidis 14-2 after 18 to 24 hrs by two-fold serial dilution method; method in brief: as §1
[25] = test system: Staphylococcus epidermidis; test: Antibacterial activity against methicillin-resistant Staphylococcus epidermidis 14-21 after 18 to 24 hrs by two-fold serial dilution method; method in brief: as §2
[26] = test system: Staphylococcus epidermidis; test: Antibacterial activity against methicillin-resistant Staphylococcus epidermidis 14-22 after 18 to 24 hrs by two-fold serial dilution method; method in brief: as §2
[27] = test system: Staphylococcus epidermidis; test: Antibacterial activity against methicillin-resistant Staphylococcus epidermidis 14-37 after 18 to 24 hrs by two-fold serial dilution method; method in brief: as §2
[28] = test system: Staphylococcus epidermidis; test: Antibacterial activity against methicillin-resistant Staphylococcus epidermidis 14-39 after 18 to 24 hrs by two-fold serial dilution method; method in brief: as §2
Streptococcus pneumoniae = test: Antibacterial activity against methicillin-resistant Streptococcus pneumoniae ATCC 19615 after 18 to 24 hrs by two-fold serial dilution method; method in brief: as §2
Enterococcus faecium [29] = test: Antibacterial activity against Enterococcus faecium 14-2 after 18 to 24 hrs by two-fold serial dilution method; method in brief: as §1
Enterococcus faecium [30] = test: Antibacterial activity against Enterococcus faecium 14-5 after 18 to 24 hrs by two-fold serial dilution method; method in brief: as §1
Enterococcus faecium [31] = test: Antibacterial activity against Enterococcus faecium 14-6 after 18 to 24 hrs by two-fold serial dilution method; method in brief: as §1
Enterococcus faecalis [32] = test: Antibacterial activity against Enterococcus faecalis 14-1 after 18 to 24 hrs by two-fold serial dilution method; method in brief: as §1
Enterococcus faecalis [33] = test: Antibacterial activity against Enterococcus faecalis 14-2 after 18 to 24 hrs by two-fold serial dilution method; method in brief: as §1
[34] = test system: Mycobacterium tuberculosis; test: Antimycobacterial activity against Mycobacterium tuberculosis H37Rv ATCC 27294 incubated for 7 days by microplate Alamar Blue assay; conditions: H37Rv ATCC 27294, 168 h
Method in brief: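 Fluorescence read-out. MIC is the lowest concentration that reduces fluorescence by at least 90% relative to the mean of replicate bacterium-only controls. Isoniazid and rifampicin were included as reference drugs.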

Structure (SMILES) | MIC (Escherichia coli [1]) [µg/mL] | MIC (Escherichia coli [2]) [µg/mL] | MIC (Escherichia coli [3]) [µg/mL] | MIC (Escherichia coli [4]) [µg/mL] | MIC (Escherichia coli [5]) [µg/mL] | MIC (Klebsiella pneumoniae [6]) [µg/mL] | MIC (Klebsiella pneumoniae [7]) [µg/mL] | MIC (Klebsiella pneumoniae [8]) [µg/mL] | MIC (Klebsiella pneumoniae [9]) [µg/mL] | MIC (Klebsiella pneumoniae [10]) [µg/mL] | MIC (Klebsiella pneumoniae [11]) [µg/mL] | MIC (Klebsiella pneumoniae [12]) [µg/mL] | MIC (Pseudomonas aeruginosa [13]) [µg/mL] | MIC (Pseudomonas aeruginosa [14]) [µg/mL] | MIC (Pseudomonas aeruginosa [15]) [µg/mL] | MIC (Pseudomonas aeruginosa [16]) [µg/mL] | MIC (Pseudomonas aeruginosa [17]) [µg/mL] | MIC (Staphylococcus aureus [18]) [µg/mL] | MIC (Staphylococcus aureus [19]) [µg/mL] | MIC (Staphylococcus aureus [20]) [µg/mL] | also measured
C[C@H]1COc2c(N3C/C(=N/OCc4ccccc4)C(CNC4CC4)C3)c(F)cc3c(=O)c(C(=O)O)cn1c23 (some centres undefined) | 1 (≈ 1.92 µM) | 2 (≈ 3.84 µM) | > 64 | > 64 | > 64 | 32 (≈ 61.5 µM) | 32 (≈ 61.5 µM) | 64 (≈ 123 µM) | 32 (≈ 61.5 µM) | 64 (≈ 123 µM) | 64 (≈ 123 µM) | 64 (≈ 123 µM) | 32 (≈ 61.5 µM) | 16 (≈ 30.7 µM) | 64 (≈ 123 µM) | 64 (≈ 123 µM) | 32 (≈ 61.5 µM) | < 0.008 | 2 (≈ 3.84 µM) | 0.125 (≈ 0.24 µM) | MIC (Staphylococcus aureus [21]): 0.06 µg/mL (≈ 0.115 µM); MIC (Staphylococcus aureus [22]): 4 µg/mL (≈ 7.68 µM); MIC (Staphylococcus aureus [23]): 4 µg/mL (≈ 7.68 µM); MIC [24]: 8 µg/mL (≈ 15.4 µM); MIC [25]: 8 µg/mL (≈ 15.4 µM); MIC [26]: 4 µg/mL (≈ 7.68 µM); MIC [27]: 2 µg/mL (≈ 3.84 µM); MIC [28]: 4 µg/mL (≈ 7.68 µM); MIC (Streptococcus pneumoniae): 0.125 µg/mL (≈ 0.24 µM); MIC (Enterococcus faecium [29]): 4 µg/mL (≈ 7.68 µM); MIC (Enterococcus faecium [30]): 8 µg/mL (≈ 15.4 µM); MIC (Enterococcus faecium [31]): 16 µg/mL (≈ 30.7 µM); MIC (Enterococcus faecalis [32]): 16 µg/mL (≈ 30.7 µM); MIC (Enterococcus faecalis [33]): 0.5 µg/mL (≈ 0.961 µM)
CO/N=C1/CN(c2nc3c(cc2F)c(=O)c(C(=O)O)cn3[C@@H]2C[C@@H]2F)CC1CNC1CC1 (some centres undefined) | 4 (≈ 8.94 µM) | 16 (≈ 35.8 µM) | > 128 | > 128 | > 128 | 32 (≈ 71.5 µM) | 32 (≈ 71.5 µM) | 64 (≈ 143 µM) | 64 (≈ 143 µM) | 64 (≈ 143 µM) | > 128 | > 128 | 8 (≈ 17.9 µM) | 8 (≈ 17.9 µM) | 32 (≈ 71.5 µM) | 64 (≈ 143 µM) | 32 (≈ 71.5 µM) | < 0.008 | 8 (≈ 17.9 µM) | 8 (≈ 17.9 µM) | MIC90 [34]: 1.25 µg/mL (≈ 2.79 µM); MIC (Staphylococcus aureus [21]): 16 µg/mL (≈ 35.8 µM); MIC (Staphylococcus aureus [22]): > 128 µg/mL; MIC (Staphylococcus aureus [23]): 8 µg/mL (≈ 17.9 µM); MIC [24]: > 128 µg/mL; MIC [25]: 32 µg/mL (≈ 71.5 µM); MIC [26]: 16 µg/mL (≈ 35.8 µM); MIC [27]: 64 µg/mL (≈ 143 µM); MIC [28]: 32 µg/mL (≈ 71.5 µM); MIC (Streptococcus pneumoniae): 4 µg/mL (≈ 8.94 µM); MIC (Enterococcus faecium [29]): 16 µg/mL (≈ 35.8 µM); MIC (Enterococcus faecium [30]): 32 µg/mL (≈ 71.5 µM); MIC (Enterococcus faecium [31]): 64 µg/mL (≈ 143 µM); MIC (Enterococcus faecalis [32]): 128 µg/mL (≈ 286 µM); MIC (Enterococcus faecalis [33]): 0.5 µg/mL (≈ 1.12 µM)
